Reference: ChEMBL document CHEMBL4406880, “Design, synthesis, and bioactivity of dihydropyrimidine derivatives as kinesin spindle protein inhibitors” (Bioorg Med Chem, 2019)

Key:
Format in all cases: functional
CCRF-CEM = test: Growth inhibition of human CCRF-CEM cells assessed as growth percentage at 10 uM incubated for 48 hrs by sulforhodamine B assay relative to control; settings: read-out: Activity
Summary of the method: (§1)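 NCI-60 one-dose screen: cells in RPMI 1640 with 5% FBS and 2 mM L-glutamine, plated at 5,000–40,000 cells/well and preincubated 24 h at 37 °C, 5% CO2. Compound is added from a DMSO stock to a final 10 µM and incubated 48 h. Cells are TCA-fixed and stained with sulforhodamine B, read at 515 nm. Output is % growth versus untreated control, with a time-zero plate.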

MOLT-4 = test: Growth inhibition of human MOLT4 cells assessed as growth percentage at 10 uM incubated for 48 hrs by sulforhodamine B assay relative to control; settings: MOLT-4, 48 h, read-out: Activity
Summary of the method: (§2)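 NCI-60 one-dose screen. Cells in RPMI 1640 with 5% FBS and 2 mM L-glutamine, seeded at 5,000–40,000 cells/well according to doubling time, and preincubated overnight at 37 °C, 5% CO2. A time-zero plate was TCA-fixed at drug addition. Compound from DMSO stock, final 10 µM, 48 h; DMSO vehicle controls. Fixation with TCA, 10% final (16% for suspension cells). SRB stain, Tris solubilization, A515. Result given as % growth versus untreated cells.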

HOP-92 = test: Growth inhibition of human HOP92 cells assessed as growth percentage at 10 uM incubated for 48 hrs by sulforhodamine B assay relative to control; settings: HOP-92, 48 h, read-out: Activity; summary of the method: as §2
NCI-H23 = test: Growth inhibition of human NCI-H23 cells assessed as growth percentage at 10 uM incubated for 48 hrs by sulforhodamine B assay relative to control; settings: NCI-H23, 48 h, read-out: Activity; summary of the method: as §2
COLO 205 = test: Growth inhibition of human COLO205 cells assessed as growth percentage at 10 uM incubated for 48 hrs by sulforhodamine B assay relative to control; settings: COLO 205, 48 h, read-out: Activity; summary of the method: as §1
HCC 2998 = test: Growth inhibition of human HCC2998 cells assessed as growth percentage at 10 uM incubated for 48 hrs by sulforhodamine B assay relative to control; settings: HCC 2998, 48 h, read-out: Activity; summary of the method: as §1
HT-29 = test: Growth inhibition of human HT-29 cells assessed as growth percentage at 10 uM incubated for 48 hrs by sulforhodamine B assay relative to control; settings: HT-29, 48 h, read-out: Activity; summary of the method: as §2
SF-539 = test: Growth inhibition of human SF539 cells assessed as growth percentage at 10 uM incubated for 48 hrs by sulforhodamine B assay relative to control; settings: SF-539, 48 h, read-out: Activity
Summary of the method: (§3)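 NCI-60 single-dose screen. Cells were grown in RPMI 1640 with 5% FBS and 2 mM L-glutamine and plated at 5,000–40,000 cells/well. After an overnight preincubation at 37 °C in 5% CO2, compound was added at a final 10 µM from a DMSO stock, with DMSO/PBS controls. After 48 h, cells were TCA-fixed and stained with 0.4% SRB, and absorbance was read at 515 nm. Growth is given as a percentage of untreated control.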

SNB-19 = test: Growth inhibition of human SNB19 cells assessed as growth percentage at 10 uM incubated for 48 hrs by sulforhodamine B assay relative to control; settings: SNB-19, 48 h, read-out: Activity; summary of the method: as §3
MDA-MB-435 = test: Growth inhibition of human MDA-MB-435 cells assessed as growth percentage at 10 uM incubated for 48 hrs by sulforhodamine B assay relative to control; settings: MDA-MB-435, 48 h, read-out: Activity; summary of the method: as §2
SK-MEL-28 = test: Growth inhibition of human SK-MEL-28 cells assessed as growth percentage at 10 uM incubated for 48 hrs by sulforhodamine B assay relative to control; settings: SK-MEL-28, 48 h, read-out: Activity; summary of the method: as §3
IGROV-1 = test: Growth inhibition of human IGROV1 cells assessed as growth percentage at 10 uM incubated for 48 hrs by sulforhodamine B assay relative to control; settings: IGROV-1, 48 h, read-out: Activity; summary of the method: as §2
OVCAR-3 = test: Growth inhibition of human OVCAR3 cells assessed as growth percentage at 10 uM incubated for 48 hrs by sulforhodamine B assay relative to control; settings: OVCAR-3, 48 h, read-out: Activity; summary of the method: as §2
OVCAR-8 = test: Growth inhibition of human OVCAR8 cells assessed as growth percentage at 10 uM incubated for 48 hrs by sulforhodamine B assay relative to control; settings: OVCAR-8, 48 h, read-out: Activity; summary of the method: as §3
NCI/ADR-RES = test: Growth inhibition of human NCI/ADR-RES cells assessed as growth percentage at 10 uM incubated for 48 hrs by sulforhodamine B assay relative to control; settings: read-out: Activity; summary of the method: as §2
786-0 = test: Growth inhibition of human 786-0 cells assessed as growth percentage at 10 uM incubated for 48 hrs by sulforhodamine B assay relative to control; settings: 786-0, 48 h, read-out: Activity; summary of the method: as §1
CAKI-1 = test: Growth inhibition of human Caki1 cells assessed as growth percentage at 10 uM incubated for 48 hrs by sulforhodamine B assay relative to control; settings: CAKI-1, 48 h, read-out: Activity; summary of the method: as §1
RXF 393 = test: Growth inhibition of human RXF393 cells assessed as growth percentage at 10 uM incubated for 48 hrs by sulforhodamine B assay relative to control; settings: RXF 393, 48 h, read-out: Activity; summary of the method: as §3
TK-10 = test: Growth inhibition of human TK10 cells assessed as growth percentage at 10 uM incubated for 48 hrs by sulforhodamine B assay relative to control; settings: TK-10, 48 h, read-out: Activity; summary of the method: as §3
UO-31 = test: Growth inhibition of human UO31 cells assessed as growth percentage at 10 uM incubated for 48 hrs by sulforhodamine B assay relative to control; settings: UO-31, 48 h, read-out: Activity; summary of the method: as §3
DU-145 = test: Growth inhibition of human DU145 cells assessed as growth percentage at 10 uM incubated for 48 hrs by sulforhodamine B assay relative to control; settings: DU-145, 48 h, read-out: Activity; summary of the method: as §1
MCF7 = test: Growth inhibition of human MCF7 cells assessed as growth percentage at 10 uM incubated for 48 hrs by sulforhodamine B assay relative to control; settings: MCF7, 48 h, read-out: Activity; summary of the method: as §2
Hs-578T = test: Growth inhibition of human Hs 578T cells assessed as growth percentage at 10 uM incubated for 48 hrs by sulforhodamine B assay relative to control; settings: read-out: Activity; summary of the method: as §2
BT-549 = test: Growth inhibition of human BT549 cells assessed as growth percentage at 10 uM incubated for 48 hrs by sulforhodamine B assay relative to control; settings: BT-549, 48 h, read-out: Activity; summary of the method: as §1
T47D = test: Growth inhibition of human T47D cells assessed as growth percentage at 10 uM incubated for 48 hrs by sulforhodamine B assay relative to control; settings: read-out: Activity; summary of the method: as §3
MDA-MB-468 = test: Growth inhibition of human MDA-MB-468 cells assessed as growth percentage at 10 uM incubated for 48 hrs by sulforhodamine B assay relative to control; settings: MDA-MB-468, 48 h, read-out: Activity; summary of the method: as §2

Row | Compound | growth at 10 µM (CCRF-CEM) [%] | growth at 10 µM (MOLT-4) [%] | growth at 10 µM (HOP-92) [%] | growth at 10 µM (NCI-H23) [%] | growth at 10 µM (COLO 205) [%] | growth at 10 µM (HCC 2998) [%] | growth at 10 µM (HT-29) [%] | growth at 10 µM (SF-539) [%] | growth at 10 µM (SNB-19) [%] | growth at 10 µM (MDA-MB-435) [%] | growth at 10 µM (SK-MEL-28) [%] | growth at 10 µM (IGROV-1) [%] | growth at 10 µM (OVCAR-3) [%] | growth at 10 µM (OVCAR-8) [%] | growth at 10 µM (NCI/ADR-RES) [%] | growth at 10 µM (786-0) [%] | growth at 10 µM (CAKI-1) [%] | growth at 10 µM (RXF 393) [%] | growth at 10 µM (TK-10) [%] | growth at 10 µM (UO-31) [%] | other results
1 | COCCOC(=O)C1=C(C)NC(=O)NC1c1ccc2c(c1)OCO2 (racemic) | 99 | 101 | 112 | 92 | 102 | 101 | 102 | 101 | 95.6 | 101 | 112 | 103 | 110 | 99.3 | 104 | 102 | 90.4 | 94.6 | 100 | 87.3 | growth at 10 µM (DU-145): 108%; growth at 10 µM (MCF7): 96.8%; growth at 10 µM (Hs-578T): 103%; growth at 10 µM (BT-549): 106%; growth at 10 µM (T47D): 98.4%; growth at 10 µM (MDA-MB-468): 106%
2 | CC1=C(C(=O)OCc2ccccc2)C(c2ccc3c(c2)OCO3)NC(=O)N1 (racemic) | 103 | 104 | 92.3 | 101 | 116 | 116 | 109 | 97.8 | 96.1 | 103 | 110 | 97.2 | 119 | 101 | 97.7 | 99.1 | 89.5 | 102 | 101 | 83.1 | growth at 10 µM (DU-145): 107%; growth at 10 µM (MCF7): 101%; growth at 10 µM (Hs-578T): 98.1%; growth at 10 µM (BT-549): 80.2%; growth at 10 µM (T47D): 89.2%; growth at 10 µM (MDA-MB-468): 92%
